We go through 22 compounds from ChEMBL document CHEMBL1157714, “Synthesis, anti-HIV and anti-oxidant activities of caffeoyl 5,6-anhydroquinic acid derivatives” (Bioorg Med Chem, 2010).

Values after ≈ are worked out from the molar mass of the structure shown. Bounds are passed on as bounds.

The IC50 is the concentration that inhibits the measured activity by half. In general, EC50 refers to the concentration at which the effect is half-maximal.

The subject of series [1] is Human immunodeficiency virus 1. As to the kind of experiment: Antiviral activity against HIV1 3B infected in human MT4 cells after 5 days. The series is classed as functional. The procedure, abridged: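 MT-4 cells were infected 1 h with HIV-1 (HTLV-IIIB) at TCID50 0.001/cell, resuspended at 1 × 10⁵ cells/ml in RPMI-1640, and cultured 5 days with graded compound concentrations. Infected and uninfected controls had no compound. On day 5, the concentration fully preventing the virus-induced cytopathic effect was read by optical microscopy.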

The test system of the next series is MT4. As to the kind of experiment: Cytotoxicity against human MT4 cells after 5 days. The series is classed as cell-based. Conditions: mt4, 120 h. The procedure, abridged:
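Over a 5-day culture in RPMI-1640 with graded compound concentrations, MT-4 cell growth was checked by optical microscopy. The cytotoxic concentration (CC) was the concentration that reduced MT-4 viability.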

Series [2] in a line: Antioxidant activity assessed as SOD-like activity by WST1 assay. The series is classed as functional. Put shortly: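 SOD Assay Kit-WST in 96-well plates. Compound in DMSO was mixed with WST working solution, and the reaction was started with xanthine oxidase. After 20 min at 37 °C, absorbance was read at 450 nm. Inhibition % was corrected with three blanks (DMSO, no enzyme, DMSO plus buffer). Four concentrations were tested, and IC50 was taken from the inhibition-concentration plot.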
For orientation: Tetrazolium dyes change colour on reduction, which living cells bring about.

In series [3] the test system is Radical scavenging activity. In words: Antioxidant activity assessed as DPPH radical scavenging activity. Format: functional. The procedure, abridged: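 Each well held 10 µl compound in DMSO plus 190 µl of 0.1 mM DPPH in ethanol. After 20 min at rt, absorbance was read at 540 nm. Effective rate % was computed, each compound was tested at 4 concentrations, and EC50 was derived from a plot of effective rate % against concentration.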

`O=C(/C=C/c1ccc(O)c(O)c1)O[C@@H]1C[C@](O)(C(=O)O)C[C@@H](OC(=O)/C=C/c2ccc(O)c(O)c2)[C@H]1O` showed an IC100 in series [1] of 12.5 µg/mL. Further, the CC100 in the series on MT4 was more than 50 µg/mL. Moreover, in series [2], the IC50 is 2.3 µg/mL (≈ 4.45 µM). The EC50 in series [3] was determined as 16 µg/mL (≈ 31 µM).
Take `O=C(/C=C/c1ccc(O)c(O)c1)O[C@@H]1C[C@@](O)(C(=O)O)C[C@@H](O)[C@@H]1O`: in series [2], the IC50 was determined as 1.5 µg/mL (≈ 4.23 µM). Further, the EC50 in series [3] came to 17 µg/mL (≈ 48 µM).
`CC(=O)Oc1ccc(/C=C/C(=O)O[C@@H]2C=C[C@@]3(C[C@H]2OC(=O)/C=C/c2ccc(OC(C)=O)c(OC(C)=O)c2)OC(C)(C)OC3=O)cc1OC(C)=O` yielded a CC100 with MT4 of more than 6.25 µg/mL. Also, the IC50 in series [2] was found to be 6.3 µg/mL (≈ 8.92 µM). Moreover, in series [3], the EC50 was more than 50 µg/mL.
Regarding `CC1(C)OC(=O)[C@@]2(C=C[C@@H](O)[C@H](OC(=O)/C=C/c3ccc(O)c(O)c3)C2)O1`, the IC100 in series [1] stood at 50 µg/mL. This compound also gave a CC100 in the series on MT4 of more than 100 µg/mL. Further, in series [2], the IC50 was found to be 1.5 µg/mL (≈ 3.99 µM). In addition, the EC50 in series [3] was found to be 20 µg/mL (≈ 53.1 µM).
Turning to `CC1(C)OC(=O)[C@@]2(C=C[C@@H](OC(=O)/C=C/c3ccc(O)c(O)c3)[C@H](O)C2)O1`, the IC100 in series [1] turned out to be 50 µg/mL. In the series with MT4, this compound gave a CC100 of more than 100 µg/mL. The 50% inhibitory concentration (IC50) in series [2] worked out at 1.3 µg/mL (≈ 3.45 µM). The EC50 in series [3] is 18 µg/mL (≈ 47.8 µM).
In the series on MT4, `CC[C@H]1OC(=O)[C@]2(C[C@@H](O)[C@H](O)[C@H](OC(=O)/C=C/c3ccc(O)c(O)c3)C2)O1` came in with a CC100 of more than 12.5 µg/mL. In addition, in series [2], the half-inhibitory concentration (IC50) is 1.1 µg/mL (≈ 2.79 µM). Besides, the EC50 in series [3] worked out at 20 µg/mL (≈ 50.7 µM).
Compound `CC[C@@H]1OC(=O)[C@]2(C[C@@H](O)[C@H](O)[C@H](OC(=O)/C=C/c3ccc(O)c(O)c3)C2)O1` displayed a CC100 with MT4 of more than 12.5 µg/mL. The IC50 in series [2] is 1 µg/mL (≈ 2.54 µM). Moreover, the EC50 in series [3] came to 19 µg/mL (≈ 48.2 µM).
In series [1], `CC1(C)OC(=O)[C@]2(C[C@@H](O)[C@H](O)[C@H](OC(=O)/C=C/c3ccc(O)c(O)c3)C2)O1` displayed an IC100 of 25 µg/mL. Moreover, the CC100 in the series on MT4 was more than 50 µg/mL. Also, the IC50 in series [2] was found to be 1.6 µg/mL (≈ 4.06 µM). Also, the EC50 in series [3] was determined as 8 µg/mL (≈ 20.3 µM).
`COC(=O)[C@@]1(O)C[C@@H](O)[C@H](O)[C@H](OC(=O)/C=C/c2ccc(O)c(O)c2)C1`: the CC100 with MT4 was more than 25 µg/mL. The IC50 in series [2] came to 1.4 µg/mL (≈ 3.8 µM). The EC50 in series [3] is 20 µg/mL (≈ 54.3 µM).
In turn, `CC(=O)Oc1ccc(/C=C/C(=O)O[C@@H]2C[C@]3(C=C[C@H]2O)OC(C)(C)OC3=O)cc1OC(C)=O` came in with an IC100 in series [1] of 50 µg/mL. In the series with MT4, the CC100 was more than 100 µg/mL. In addition, in series [2], the IC50 was determined as 1.8 µg/mL (≈ 3.91 µM). Moreover, the EC50 in series [3] was more than 50 µg/mL.
Take `CC(=O)Oc1ccc(/C=C/C(=O)O[C@@H]2C=C[C@@]3(C[C@H]2O)OC(C)(C)OC3=O)cc1OC(C)=O`: in series [2], the IC50 was 2.9 µg/mL (≈ 6.3 µM). Moreover, in series [3], the EC50 was more than 50 µg/mL.
`O=C(/C=C/c1ccc(O)c(O)c1)O[C@@H]1C=C[C@@](O)(C(=O)O)C[C@H]1OC(=O)/C=C/c1ccc(O)c(O)c1`: the IC100 in series [1] amounted to 6.25 µg/mL. In addition, the CC100 in the series on MT4 was more than 25 µg/mL. For the same compound, in series [2], the IC50 turned out to be 1.9 µg/mL (≈ 3.81 µM). For the same compound, in series [3], the EC50 was 11 µg/mL (≈ 22.1 µM).
The compound `CC1(C)OC(=O)[C@@]2(C=C[C@@H](O)[C@H](O)C2)O1` registered a CC100 in the series with MT4 of more than 100 µg/mL. For the same compound, in series [2], the IC50 was more than 100 µg/mL. For the same compound, in series [3], the EC50 is more than 50 µg/mL.
For `CC1(C)OC(=O)[C@@]2(C=C[C@@H](OC(=O)/C=C/c3ccc(O)c(O)c3)[C@H](OC(=O)/C=C/c3ccc(O)c(O)c3)C2)O1`, the CC100 in the series on MT4 was more than 25 µg/mL. Moreover, the half-inhibitory concentration (IC50) in series [2] is 2 µg/mL (≈ 3.71 µM). The EC50 in series [3] was 20 µg/mL (≈ 37.1 µM).
The matching figures for `O=C(/C=C/c1ccc(O)c(O)c1)O[C@@H]1C[C@](O)(C(=O)O)C=C[C@H]1O`: more than 25 µg/mL, 0.5 µg/mL (≈ 1.49 µM) and 16 µg/mL (≈ 47.6 µM).
As for `CCC1(CC)OC(=O)[C@]2(C[C@@H](O)[C@H](O)[C@H](OC(=O)/C=C/c3ccc(O)c(O)c3)C2)O1`, in the series on MT4, the CC100 is more than 25 µg/mL. Also, the IC50 in series [2] was found to be 2 µg/mL (≈ 4.73 µM). Also, the half-maximal effective concentration (EC50) in series [3] came to 29 µg/mL (≈ 68.7 µM).
Regarding `CCCCC1(CCCC)OC(=O)[C@]2(C[C@@H](O)[C@H](O)[C@H](OC(=O)/C=C/c3ccc(O)c(O)c3)C2)O1`, the CC100 in the series on MT4 was more than 25 µg/mL. In addition, the IC50 in series [2] was 2 µg/mL (≈ 4.18 µM). Further, the EC50 in series [3] was determined as 22 µg/mL (≈ 46 µM).
For `CCCCCC1(CCCCC)OC(=O)[C@]2(C[C@@H](O)[C@H](O)[C@H](OC(=O)/C=C/c3ccc(O)c(O)c3)C2)O1`, the CC100 with MT4 was more than 12.5 µg/mL. In addition, the IC50 in series [2] turned out to be 2.9 µg/mL (≈ 5.72 µM). In addition, the concentration giving a half-maximal response (EC50) in series [3] came to 28 µg/mL (≈ 55.3 µM).
`CCCC1(CCC)OC(=O)[C@]2(C[C@@H](O)[C@H](O)[C@H](OC(=O)/C=C/c3ccc(O)c(O)c3)C2)O1` had a CC100 in the series with MT4 of more than 25 µg/mL. Also, the IC50 in series [2] came to 2 µg/mL (≈ 4.44 µM). Also, the EC50 in series [3] was 30 µg/mL (≈ 66.6 µM).
Regarding `CC1(C)O[C@H]2C=C[C@@]3(C[C@H]2O1)OC(C)(C)OC3=O`, the CC100 with MT4 was more than 100 µg/mL. The IC50 in series [2] came out at 90 µg/mL (≈ 354 µM). Also, the EC50 in series [3] is more than 50 µg/mL.
For `O=C(/C=C/c1ccc(O)c(O)c1)O[C@@H]1C=C[C@@](O)(C(=O)O)C[C@H]1O`, in that order: more than 25 µg/mL, 0.7 µg/mL (≈ 2.08 µM) and 15 µg/mL (≈ 44.6 µM).
`CC1(C)O[C@H]2[C@H](O)C[C@@]3(C[C@H]2O1)OC(C)(C)OC3=O` [QUINIC ACID BISACETONIDE] showed a CC100 in the series with MT4 of more than 100 µg/mL. In addition, the IC50 in series [2] was more than 100 µg/mL. Also, the EC50 in series [3] was more than 50 µg/mL.
